Columns and labels:
[1] = biological target: Glycogen synthase kinase-3 alpha (Homo sapiens, UniProt P49840); experiment: Inhibition of GSK3A in human HeLa cells lysate pre incubated for 15 mins followed by ATP acyl phosphate probe addition and measured after 10 mins by LC-MS/MS analysis; assay type: subcellular
[2] = biological target: Tyrosine-protein kinase CSK (Homo sapiens, UniProt P41240); experiment: Inhibition of CSK in human HeLa cells lysate at 10 uM pre incubated for 15 mins followed by ATP acyl phosphate probe addition and measured after 10 mins by LC-MS/MS analysis relative to control; assay type: subcellular; settings: time 25.0 min
[3] = biological target: Serine/threonine-protein kinase/endoribonuclease IRE1 (Homo sapiens, UniProt O75460); experiment: Inhibition of IRE1 in human HeLa cells lysate at 10 uM pre incubated for 15 mins followed by ADP acyl phosphate probe addition and measured after 10 mins by LC-MS/MS analysis relative to control; assay type: subcellular; settings: time 25.0 min
[4] = biological target: AMPK alpha1/alpha2 (Homo sapiens, UniProt P54646+Q13131); experiment: Inhibition of AMPKalpha1/2 in human HeLa cells lysate pre incubated for 15 mins followed by ATP acyl phosphate probe addition and measured after 10 mins by LC-MS/MS analysis; assay type: subcellular
How it was run: (§1)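 HeLa cell lysates (5 mg/mL total protein) were preincubated with inhibitor at 0, 0.8, 2, 10 or 50 μM for 15 min. ATP or ADP acylphosphate probe was then added (5 μM final) for 10 min, and reactions were stopped with urea. Up to four fragment ions per kinase probe-peptide were quantified by targeted MS. % inhibition was taken relative to untreated lysate. Run in duplicate.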

[5] = biological target: Ribosomal protein S6 kinase alpha-3 (Homo sapiens, UniProt P51812); experiment: Inhibition of RSK2 domain 1 in human HeLa cells lysate at 2 uM pre incubated for 15 mins followed by ADP acyl phosphate probe addition and measured after 10 mins by LC-MS/MS analysis relative to control; assay type: subcellular; settings: time 25.0 min
[6] = biological target: Serine/threonine-protein kinase tousled-like 2 (Homo sapiens, UniProt Q86UE8); experiment: Inhibition of TLK2 in human HeLa cells lysate at 2 uM pre incubated for 15 mins followed by ADP acyl phosphate probe addition and measured after 10 mins by LC-MS/MS analysis relative to control; assay type: subcellular; settings: time 25.0 min
[7] = biological target: Phosphatidylinositol 3-kinase catalytic subunit type 3 (Homo sapiens, UniProt Q8NEB9); experiment: Inhibition of PIK3C3 in human HeLa cells lysate at 2 uM pre incubated for 15 mins followed by ATP acyl phosphate probe addition and measured after 10 mins by LC-MS/MS analysis relative to control; assay type: subcellular; settings: time 25.0 min
[8] = biological target: Non-receptor tyrosine-protein kinase TNK1 (Homo sapiens, UniProt Q13470); experiment: Inhibition of TNK1 in human HeLa cells lysate pre incubated for 15 mins followed by ADP acyl phosphate probe addition and measured after 10 mins by LC-MS/MS analysis; assay type: subcellular
[9] = biological target: Activated CDC42 kinase 1 (Homo sapiens, UniProt Q07912); experiment: Inhibition of ACK1 in human HeLa cells lysate at 10 uM pre incubated for 15 mins followed by ADP acyl phosphate probe addition and measured after 10 mins by LC-MS/MS analysis relative to control; assay type: subcellular; settings: time 25.0 min; how it was run: as §1
[10] = biological target: Cyclin-dependent kinase 16 (Homo sapiens, UniProt Q00536); experiment: Inhibition of PCTAIRE1 in human HeLa cells lysate at 50 uM pre incubated for 15 mins followed by ADP acyl phosphate probe addition and measured after 10 mins by LC-MS/MS analysis relative to control; assay type: subcellular; settings: time 25.0 min
[11] = Inhibition of HGK/MINK/TNIK in human HeLa cells lysate at 2 uM pre incubated for 15 mins followed by ATP acyl phosphate probe addition and measured after 10 mins by LC-MS/MS analysis relative to control; settings: 25 min, condition cancer
[12] = Inhibition of PRKX/PRKY in human HeLa cells lysate at 10 uM pre incubated for 15 mins followed by ADP acyl phosphate probe addition and measured after 10 mins by LC-MS/MS analysis relative to control; settings: 25 min, condition cancer
[13] = biological target: T1, Serine/threonine-protein kinase A-Raf (Homo sapiens) (UniProt P10398); experiment: Inhibition of ARAF in human HeLa cells lysate at 10 uM pre incubated for 15 mins followed by ATP acyl phosphate probe addition and measured after 10 mins by LC-MS/MS analysis relative to control; assay type: subcellular; settings: time 25.0 min
T1 sequence (whole entry): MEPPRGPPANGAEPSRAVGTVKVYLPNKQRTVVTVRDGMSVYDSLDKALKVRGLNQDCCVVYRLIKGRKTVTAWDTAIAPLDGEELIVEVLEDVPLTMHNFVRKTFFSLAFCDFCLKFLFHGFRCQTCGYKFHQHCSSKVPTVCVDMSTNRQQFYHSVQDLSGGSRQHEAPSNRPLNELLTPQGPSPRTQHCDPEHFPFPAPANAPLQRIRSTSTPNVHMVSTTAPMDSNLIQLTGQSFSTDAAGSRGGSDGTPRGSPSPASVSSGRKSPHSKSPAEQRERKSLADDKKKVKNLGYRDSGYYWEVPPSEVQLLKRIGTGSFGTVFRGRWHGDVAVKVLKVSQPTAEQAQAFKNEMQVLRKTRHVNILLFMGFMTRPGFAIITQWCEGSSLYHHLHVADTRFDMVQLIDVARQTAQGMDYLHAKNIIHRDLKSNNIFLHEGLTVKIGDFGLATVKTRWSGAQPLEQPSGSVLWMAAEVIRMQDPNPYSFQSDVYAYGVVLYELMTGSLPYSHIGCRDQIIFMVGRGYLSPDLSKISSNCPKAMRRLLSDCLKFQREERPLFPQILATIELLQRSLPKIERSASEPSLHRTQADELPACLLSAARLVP
How it was run: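 KiNativ-type profiling in HeLa lysate (5 mg/mL total protein). Lysate preincubated 15 min with inhibitor at 50, 10, 2, 0.8 or 0 μM, then ATP or ADP acylphosphate probe added (5 μM final) for 10 min. Reaction stopped with urea and analysed by targeted MS, using up to four fragment ions per kinase peptide-probe conjugate. % inhibition calculated against untreated lysate. Duplicate reactions.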

[14] = biological target: Hepatocyte growth factor receptor (Homo sapiens, UniProt P08581); experiment: Inhibition of MET in human HeLa cells lysate pre incubated for 15 mins followed by ATP acyl phosphate probe addition and measured after 10 mins by LC-MS/MS analysis; assay type: subcellular
[15] = biological target: Serine/threonine-protein kinase Nek7 (Homo sapiens, UniProt Q8TDX7); experiment: Inhibition of NEK7 in human HeLa cells lysate at 10 uM pre incubated for 15 mins followed by ADP acyl phosphate probe addition and measured after 10 mins by LC-MS/MS analysis relative to control; assay type: subcellular; settings: time 25.0 min
[16] = Toxicity in C57Bl/6 mouse assessed as distress effect at 50 mg/kg, ip for 14 days; assay type: organism-based; settings: in vivo, 336 h, time 14 day
[17] = Inhibition of PCTAIRE2/PCTAIRE3 in human HeLa cells lysate pre incubated for 15 mins followed by ADP acyl phosphate probe addition and measured after 10 mins by LC-MS/MS analysis; assay type: subcellular

Sequence of AMPK alpha1/alpha2 (P54646 whole entry, the tested form may be a part): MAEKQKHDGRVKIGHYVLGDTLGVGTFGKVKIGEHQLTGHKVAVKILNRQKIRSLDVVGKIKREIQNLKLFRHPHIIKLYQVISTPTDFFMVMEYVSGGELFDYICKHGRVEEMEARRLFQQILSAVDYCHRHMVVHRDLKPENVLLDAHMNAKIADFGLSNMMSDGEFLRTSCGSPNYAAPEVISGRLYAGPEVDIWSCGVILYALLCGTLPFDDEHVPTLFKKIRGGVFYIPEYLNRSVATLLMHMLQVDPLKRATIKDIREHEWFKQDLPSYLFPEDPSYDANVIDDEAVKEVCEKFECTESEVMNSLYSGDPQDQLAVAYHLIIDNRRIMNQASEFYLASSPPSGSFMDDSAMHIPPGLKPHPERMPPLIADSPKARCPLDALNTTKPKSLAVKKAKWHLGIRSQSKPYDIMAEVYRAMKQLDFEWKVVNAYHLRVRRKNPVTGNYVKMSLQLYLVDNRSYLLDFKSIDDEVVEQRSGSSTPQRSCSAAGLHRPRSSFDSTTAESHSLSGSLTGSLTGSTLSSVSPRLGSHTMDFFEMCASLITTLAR
Sequence of AMPK alpha1/alpha2 (Q13131 whole entry, the tested form may be a part): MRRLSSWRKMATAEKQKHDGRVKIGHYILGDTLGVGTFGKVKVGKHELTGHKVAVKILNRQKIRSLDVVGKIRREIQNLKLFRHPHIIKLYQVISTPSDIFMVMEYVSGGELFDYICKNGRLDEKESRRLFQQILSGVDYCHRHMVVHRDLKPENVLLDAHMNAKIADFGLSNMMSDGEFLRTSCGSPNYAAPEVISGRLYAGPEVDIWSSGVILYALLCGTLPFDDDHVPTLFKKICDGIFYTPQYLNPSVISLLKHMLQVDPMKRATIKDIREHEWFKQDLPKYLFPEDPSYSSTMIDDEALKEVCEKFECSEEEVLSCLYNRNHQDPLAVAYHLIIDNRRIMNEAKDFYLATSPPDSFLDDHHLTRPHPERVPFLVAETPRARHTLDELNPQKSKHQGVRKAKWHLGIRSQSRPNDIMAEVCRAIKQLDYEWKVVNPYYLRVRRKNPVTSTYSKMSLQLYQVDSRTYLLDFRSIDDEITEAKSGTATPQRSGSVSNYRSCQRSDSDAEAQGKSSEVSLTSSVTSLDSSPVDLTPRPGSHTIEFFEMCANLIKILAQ
Sequence of Glycogen synthase kinase-3 alpha (P49840 whole entry): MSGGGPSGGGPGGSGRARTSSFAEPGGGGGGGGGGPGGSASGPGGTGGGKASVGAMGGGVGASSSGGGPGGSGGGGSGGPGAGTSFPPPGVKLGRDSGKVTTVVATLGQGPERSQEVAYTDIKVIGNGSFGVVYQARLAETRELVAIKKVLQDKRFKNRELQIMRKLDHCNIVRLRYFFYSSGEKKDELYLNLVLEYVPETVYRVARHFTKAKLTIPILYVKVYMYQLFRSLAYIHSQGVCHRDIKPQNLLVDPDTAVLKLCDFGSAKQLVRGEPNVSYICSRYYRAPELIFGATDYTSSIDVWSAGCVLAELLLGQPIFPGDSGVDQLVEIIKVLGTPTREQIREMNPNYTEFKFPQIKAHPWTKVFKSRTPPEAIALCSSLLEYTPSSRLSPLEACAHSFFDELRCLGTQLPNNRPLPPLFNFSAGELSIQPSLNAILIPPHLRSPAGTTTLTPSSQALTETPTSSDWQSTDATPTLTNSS
Sequence of Non-receptor tyrosine-protein kinase TNK1 (Q13470 whole entry): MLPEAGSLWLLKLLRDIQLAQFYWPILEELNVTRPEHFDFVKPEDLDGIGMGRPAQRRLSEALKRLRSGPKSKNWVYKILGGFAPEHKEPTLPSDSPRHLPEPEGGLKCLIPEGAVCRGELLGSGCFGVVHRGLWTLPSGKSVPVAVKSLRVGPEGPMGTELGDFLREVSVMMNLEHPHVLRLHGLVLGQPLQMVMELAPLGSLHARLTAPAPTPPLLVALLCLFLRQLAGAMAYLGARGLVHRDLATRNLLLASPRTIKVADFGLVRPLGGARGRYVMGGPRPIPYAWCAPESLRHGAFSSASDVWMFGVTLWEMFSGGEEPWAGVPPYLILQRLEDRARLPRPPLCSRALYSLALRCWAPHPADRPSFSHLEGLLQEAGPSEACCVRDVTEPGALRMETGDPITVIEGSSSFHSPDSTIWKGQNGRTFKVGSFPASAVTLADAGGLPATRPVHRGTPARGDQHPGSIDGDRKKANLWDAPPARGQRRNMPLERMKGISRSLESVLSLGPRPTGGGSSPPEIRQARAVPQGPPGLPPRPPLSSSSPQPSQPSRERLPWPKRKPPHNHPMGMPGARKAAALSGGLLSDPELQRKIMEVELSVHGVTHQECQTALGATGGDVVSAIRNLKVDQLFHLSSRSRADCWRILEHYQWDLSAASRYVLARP
Sequence of Cyclin-dependent kinase 16 (Q00536 whole entry): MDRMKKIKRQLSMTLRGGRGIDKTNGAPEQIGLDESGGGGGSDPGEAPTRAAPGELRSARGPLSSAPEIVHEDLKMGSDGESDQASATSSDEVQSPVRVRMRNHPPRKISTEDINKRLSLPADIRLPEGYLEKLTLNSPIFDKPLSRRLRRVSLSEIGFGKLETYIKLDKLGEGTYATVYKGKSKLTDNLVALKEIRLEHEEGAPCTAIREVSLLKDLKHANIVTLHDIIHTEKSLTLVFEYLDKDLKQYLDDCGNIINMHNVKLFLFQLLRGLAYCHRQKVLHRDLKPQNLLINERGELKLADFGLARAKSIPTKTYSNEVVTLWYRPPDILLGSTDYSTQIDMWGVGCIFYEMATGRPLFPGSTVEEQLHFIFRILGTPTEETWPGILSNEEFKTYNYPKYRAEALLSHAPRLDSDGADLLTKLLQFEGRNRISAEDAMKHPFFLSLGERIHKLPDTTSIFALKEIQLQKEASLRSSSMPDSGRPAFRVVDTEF
Sequence of Serine/threonine-protein kinase Nek7 (Q8TDX7 whole entry, looked up): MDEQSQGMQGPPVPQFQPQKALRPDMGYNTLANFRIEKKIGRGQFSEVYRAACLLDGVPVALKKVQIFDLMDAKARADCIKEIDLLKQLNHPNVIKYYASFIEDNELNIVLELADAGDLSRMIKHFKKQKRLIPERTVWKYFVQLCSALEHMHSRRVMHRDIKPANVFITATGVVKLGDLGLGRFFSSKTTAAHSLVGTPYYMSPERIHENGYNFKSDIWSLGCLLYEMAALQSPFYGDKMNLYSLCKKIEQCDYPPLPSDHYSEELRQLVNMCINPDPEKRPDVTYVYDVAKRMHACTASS
Sequence of Phosphatidylinositol 3-kinase catalytic subunit type 3 (Q8NEB9 whole entry): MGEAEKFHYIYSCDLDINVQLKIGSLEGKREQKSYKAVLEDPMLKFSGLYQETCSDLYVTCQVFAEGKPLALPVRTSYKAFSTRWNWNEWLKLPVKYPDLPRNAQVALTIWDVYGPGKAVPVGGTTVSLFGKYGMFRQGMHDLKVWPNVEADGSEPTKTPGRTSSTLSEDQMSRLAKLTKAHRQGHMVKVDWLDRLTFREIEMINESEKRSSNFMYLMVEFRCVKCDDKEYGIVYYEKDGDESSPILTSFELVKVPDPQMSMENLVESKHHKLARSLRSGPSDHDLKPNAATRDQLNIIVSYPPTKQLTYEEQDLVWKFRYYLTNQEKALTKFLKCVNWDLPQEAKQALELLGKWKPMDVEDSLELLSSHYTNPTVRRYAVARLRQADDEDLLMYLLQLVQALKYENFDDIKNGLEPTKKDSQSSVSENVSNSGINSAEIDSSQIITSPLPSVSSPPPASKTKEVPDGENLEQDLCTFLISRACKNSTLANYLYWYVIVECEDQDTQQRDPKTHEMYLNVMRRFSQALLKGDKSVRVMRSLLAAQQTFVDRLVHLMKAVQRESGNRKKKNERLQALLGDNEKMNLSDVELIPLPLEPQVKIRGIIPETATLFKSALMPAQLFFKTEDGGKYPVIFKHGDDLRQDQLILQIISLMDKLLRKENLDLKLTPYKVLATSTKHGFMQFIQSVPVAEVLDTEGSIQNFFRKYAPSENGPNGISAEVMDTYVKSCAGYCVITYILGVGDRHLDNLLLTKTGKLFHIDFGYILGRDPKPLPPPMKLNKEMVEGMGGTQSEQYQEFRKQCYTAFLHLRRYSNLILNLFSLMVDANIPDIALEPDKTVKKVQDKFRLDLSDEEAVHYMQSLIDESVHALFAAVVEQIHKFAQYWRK
Sequence of Activated CDC42 kinase 1 (Q07912 whole entry, looked up): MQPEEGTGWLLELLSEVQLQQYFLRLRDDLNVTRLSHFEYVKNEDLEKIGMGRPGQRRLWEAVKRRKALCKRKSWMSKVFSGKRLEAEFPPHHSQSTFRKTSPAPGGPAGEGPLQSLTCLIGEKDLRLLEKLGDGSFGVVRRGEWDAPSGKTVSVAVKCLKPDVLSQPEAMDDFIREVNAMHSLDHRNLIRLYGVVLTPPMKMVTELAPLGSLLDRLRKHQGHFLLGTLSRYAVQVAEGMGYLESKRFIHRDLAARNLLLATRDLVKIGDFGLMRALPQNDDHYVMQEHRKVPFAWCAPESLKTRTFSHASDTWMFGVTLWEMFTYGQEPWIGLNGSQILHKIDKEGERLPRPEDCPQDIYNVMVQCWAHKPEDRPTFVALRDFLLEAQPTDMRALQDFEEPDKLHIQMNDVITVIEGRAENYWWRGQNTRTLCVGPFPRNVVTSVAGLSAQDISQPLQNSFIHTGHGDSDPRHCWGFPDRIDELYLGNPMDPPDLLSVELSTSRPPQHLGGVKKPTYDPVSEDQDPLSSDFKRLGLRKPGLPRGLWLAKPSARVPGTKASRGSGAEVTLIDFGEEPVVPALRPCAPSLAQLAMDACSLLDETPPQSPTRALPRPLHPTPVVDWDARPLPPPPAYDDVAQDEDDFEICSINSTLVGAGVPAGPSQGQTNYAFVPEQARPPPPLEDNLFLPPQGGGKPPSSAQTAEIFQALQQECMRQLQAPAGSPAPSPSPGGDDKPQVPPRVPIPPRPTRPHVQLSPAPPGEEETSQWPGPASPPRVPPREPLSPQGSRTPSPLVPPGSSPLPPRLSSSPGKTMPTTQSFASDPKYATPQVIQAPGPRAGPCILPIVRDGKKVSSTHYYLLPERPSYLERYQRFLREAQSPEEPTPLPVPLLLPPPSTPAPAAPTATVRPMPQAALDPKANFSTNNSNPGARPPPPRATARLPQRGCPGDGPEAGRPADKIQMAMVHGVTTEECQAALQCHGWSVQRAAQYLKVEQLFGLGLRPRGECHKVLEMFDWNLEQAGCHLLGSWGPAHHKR

`CCOc1cc(N2CCC(O)CC2)ccc1Nc1ncc2c(n1)N(C)c1ccccc1C(=O)N2C` showed an IC50 [1] greater than 50 µM, an inhibition [2] of -3.4% and an inhibition [3] of 15.6%. It also gave an IC50 [4] greater than 50 µM, an inhibition [5] of 4.9% and an inhibition [6] of 7.3%. It also gave an inhibition [7] of -0.4%, an IC50 [8] of 10 µM and an inhibition [9] of 37%. It also gave an inhibition [10] of 11.3%, an inhibition at 2 µM [11] of -5.2% and an inhibition at 10 µM [12] of -14.3%. The inhibition [13] was 11.2%, the IC50 [14] was greater than 50 µM and the inhibition [15] was -7.9%. The Activity [16] was “Non-Toxic” and the IC50 [17] was greater than 50 µM.

From ChEMBL document CHEMBL5661979, “Pharmacological inhibition of BMK1 suppresses tumor growth through promyelocytic leukemia protein” (Cancer Cell, 2010)
